Measured values pooled from the literature.
Matrix: plasma

Structure (SMILES) | test system | setting | quantity | value
CN1CC[C@@H](c2c(O)cc(O)c3c(=O)cc(-c4ccc(C(F)(F)F)cc4Cl)oc23)[C@@H]1CO | human | oral, 50 mg, patients | AUC(0-t) | 1430 ng·h/mL
Cc1ccc(C(=O)Nc2ccc(CN3CCN(C)CC3)c(C(F)(F)F)c2)cc1C#Cc1cnc2[nH]ncc2c1 | human | oral, 20 mg, single dose, healthy volunteers | AUC(0-t) | 105 ng·h/mL
NC(=S)NN=Cc1ncccc1N | human | oral, 150 mg | AUC(0-t) | 990 ng·h/mL
COc1ccc([C@@H](O)c2cc(-c3ncnc4cc(N5CCOCC5)ccc34)c(F)cc2Cl)nn1 | human | oral, 200 mg, single dose, patients | AUC(0-t) | 6790 ng·h/mL
CC(=O)N[C@H]1CC[C@H](NC(=O)CN2CCN(c3nncc(-c4ccc(C)cc4)n3)CC2)CC1 | female human | oral, 100 mg, single dose, fasted, healthy volunteers | AUC(0-inf) | 6500 ng·h/mL
CC[C@H](C)CCCCC(=O)N[C@@H](CCN)C(=O)N[C@H](C(=O)N[C@@H](CCN)C(=O)N[C@H]1CCNC(=O)[C@H]([C@@H](C)O)NC(=O)[C@H](CCN)NC(=O)[C@H](CCN)NC(=O)[C@H](CC(C)C)NC(=O)[C@@H](Cc2ccccc2)NC(=O)[C@H](CCN)NC1=O)[C@@H](C)O | human | intravenous, 0.75 mg/kg, single dose, infusion | AUC(0-inf) | 20500 ng·h/mL
CC(C)n1c(Nc2cccnc2)nc2cnc(Nc3ccc(N4CCN(C)CC4)cc3)nc21 | male human | oral, 150 mg | AUC(0-inf) | 1390 ng·h/mL
Cn1cc(Nc2nc(N)nc(-c3cccc(-n4ccc5cc(C6CC6)cc(F)c5c4=O)c3CO)n2)cn1 | human | oral, 900 mg, single dose, fasted, suspension | AUC(0-t) | 64100 ng·h/mL
C[C@H](O)C(=O)C1=Nc2c(nc(N)[nH]c2=O)NC1 | human | oral, 20 mg/kg, single dose, healthy volunteers | AUC(0-t) | 5.29 ng·h/mL
CNC(=O)n1ccc2cc(Oc3ccnc(NC(=O)c4ccc(C5CCN(CCO)CC5)cc4)c3)c(OCCOC)cc21 | human | oral, 35 mg, single dose, healthy volunteers | AUC(0-inf) | 93.4 ng·h/mL
Cl.[2H]C([2H])([2H])CC(=O)c1cnc(NC(=O)C2CC2)cc1Nc1cccc(-c2ncn(C([2H])([2H])[2H])n2)c1OC | human | oral, 20 mg, multiple doses, once daily, steady state | AUC | 1100 ng·h/mL
NS(=O)(=O)OC[C@@H]1C[C@@H](n2ccc3c(N[C@H]4CCc5ccccc54)ncnc32)C[C@@H]1O | human | intravenous, 15 mg/m², patients | AUC(0-t) | 780 ng·h/mL
